In ChEMBL document CHEMBL1123760, “Synthesis and oral antifungal activity of novel azolylpropanolones and related compounds” (1987):
≈ marks a conversion by molar mass, not a printed value.

Assays:
Assay type in all cases: functional
Candida albicans [1] = assay: In vitro antifungal activity against Candida albicans; conditions: Candida albicans; read-out: MIC
How it was run: (§1)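 Broth microdilution MIC in Sabouraud's glucose broth; final inocula 1 × 10^5 cells/mL (yeast) or 1 × 10^5 conidia/mL (mold and dermatophyte).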

Trichophyton benhamiae = assay: In vitro antifungal activity against Trichophyton asteroides; conditions: Trichophyton benhamiae; read-out: MIC; how it was run: as §1
Aspergillus fumigatus = assay: In vitro antifungal activity against Aspergillus fumigatus; conditions: Aspergillus fumigatus; read-out: MIC; how it was run: as §1
Candida albicans [2] = assay: Minimum effective concentration for inhibition of pseudomycelium formation in Candida albicans; conditions: Candida albicans; read-out: MEC
How it was run: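 C. albicans KE-2 (clinical isolate) at a final 1 × 10^6 yeast cells/mL in EMEM with 20% calf serum; compounds diluted by the same microtiter system as for MICs. After incubation, wells were Giemsa-stained (5% in phosphate buffer) and read by microscope. MEC is the lowest concentration preventing typical pseudomycelium formation.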

Compound | MIC (Candida albicans [1]) [µg/mL] | MIC (Trichophyton benhamiae) [µg/mL] | MIC (Aspergillus fumigatus) [µg/mL] | minimal effective concentration (Candida albicans [2]) [µg/mL]
Fc1ccc([C@H]2OC(=S)O[C@]2(Cn2cncn2)c2ccc(Cl)cc2Cl)cc1 | 100 (≈ 236 µM) | 3.1 (≈ 7.31 µM) | > 100 | 10
Clc1ccc([C@H]2OCO[C@]2(Cn2cncn2)c2ccccc2)c(Cl)c1 | > 100 | 0.2 (≈ 0.532 µM) | 12.5 (≈ 33.2 µM) | 0.63
OC(c1ccccc1Cl)C(O)(Cn1cncn1)c1ccccc1 (centres undefined) | > 100 | 0.8 (≈ 2.43 µM) | > 100 | > 20
O=S1O[C@H](c2ccccc2)[C@@](Cn2cncn2)(c2ccc(Cl)cc2Cl)O1 (some centres undefined) | > 100 | 0.1 (≈ 0.244 µM) | 50 (≈ 122 µM) | 0.04
Cc1ccc([C@H]2OC(=O)O[C@]2(Cn2cncn2)c2ccc(C)cc2)cc1 | > 100 | 3.1 (≈ 8.87 µM) | > 100 | 1.25
OC(c1ccccc1)C(O)(Cn1cncn1)c1ccccc1 (centres undefined) | > 100 | 25 (≈ 84.6 µM) | > 100 | > 20
O=C(c1ccccn1)C(O)(Cn1cncn1)c1ccccn1 (centres undefined) | > 100 | > 100 | > 100 | > 20
O=C(c1ccc(F)cc1)C(O)(Cn1ccnc1)c1ccc(Cl)cc1Cl (centres undefined) | > 100 | 0.1 (≈ 0.264 µM) | > 100 | 1.25
O=C1O[C@H](c2ccc(F)cc2)[C@@](Cn2ccnc2)(c2ccc(Cl)cc2Cl)O1 | 100 (≈ 246 µM) | 0.2 (≈ 0.491 µM) | 50 (≈ 123 µM) | 0.16
Cc1ccc([C@H]2OC(=O)O[C@]2(Cn2cncn2)c2ccccc2Cl)cc1 | > 100 | 3.1 (≈ 8.38 µM) | > 100 | 0.63
COc1ccc(C(=O)C(O)(Cn2cnnc2)c2ccc(OC)cc2)cc1 (centres undefined) | > 100 | 50 (≈ 141 µM) | > 100 | 2.5
OC(Cc1ccc(Cl)cc1)(c1ccccc1)C(O)(Cn1cncn1)c1ccc(Cl)cc1Cl (centres undefined) | > 100 | 50 (≈ 102 µM) | > 100 | 20
O=C1O[C@H](c2ccc(Cl)cc2)[C@@](Cn2cncn2)(c2ccc(Cl)cc2)O1 | 50 (≈ 128 µM) | 0.8 (≈ 2.05 µM) | > 100 | 1.25
CCCCCC(O)(Cn1cncn1)C(=O)c1ccc(Cl)cc1 (centres undefined) | 100 (≈ 311 µM) | 0.2 (≈ 0.621 µM) | > 100 | 0.63
CC(C)C(C)(O)C(O)(Cn1cncn1)c1ccccc1 (centres undefined) | > 100 | 6.3 (≈ 22.9 µM) | > 100 | 10
CC(C)C(O)(Cn1cncn1)C(O)(c1ccc(Cl)cc1)c1ccc(Cl)cc1 (centres undefined) | > 100 | 6.3 (≈ 15.5 µM) | > 100 | > 20
OC(c1ccc(F)cc1)C(O)(Cn1cncn1)c1ccc(F)cc1 (centres undefined) | > 100 | 1.6 (≈ 4.83 µM) | > 100 | 10
OC(c1ccc(Cl)cc1Cl)C(O)(Cn1cncn1)c1ccc(Cl)cc1 (centres undefined) | 100 (≈ 251 µM) | 0.1 (≈ 0.251 µM) | > 100 | 0.31
CCCCC(O)(c1ccccc1)C(O)(Cn1cncn1)c1ccc(Cl)cc1Cl (centres undefined) | > 100 | 0.2 (≈ 0.476 µM) | > 100 | 2.5

Compound | MIC (Candida albicans [1]) [µg/mL] | MIC (Trichophyton benhamiae) [µg/mL] | MIC (Aspergillus fumigatus) [µg/mL] | minimal effective concentration (Candida albicans [2]) [µg/mL]
CC(C)C(O)(Cn1cncn1)C(C)(O)c1ccc(Cl)cc1 (centres undefined) | > 100 | 1.6 (≈ 5.16 µM) | 50 (≈ 161 µM) | 5
O=C(c1ccc(F)cc1)C(O)(Cn1cncn1)c1ccc(F)cc1 (centres undefined) | 100 (≈ 304 µM) | 0.79 (≈ 2.4 µM) | > 100 | 10
CC(C)CC(O)(Cn1cncn1)C(=O)c1ccc(Cl)cc1 (centres undefined) | > 100 | 0.8 (≈ 2.6 µM) | > 100 | 0.31
CC(C)[C@H]1OCO[C@@]1(Cn1cncn1)c1ccc(Cl)cc1 | > 100 | 0.4 (≈ 1.3 µM) | 100 (≈ 325 µM) | 0.04
O=S1O[C@H](c2ccc(Cl)cc2)[C@](Cn2cncn2)(c2ccc(Cl)cc2Cl)O1 (some centres undefined) | > 100 | 0.1 (≈ 0.225 µM) | > 100 | 0.02
O=S1O[C@H](c2ccccc2)[C@](Cn2cncn2)(c2ccc(Cl)cc2Cl)O1 (some centres undefined) | > 100 | 0.1 (≈ 0.244 µM) | > 100 | 0.08
Fc1ccc([C@H]2OCO[C@]2(Cn2cncn2)c2ccc(Cl)cc2Cl)cc1 | > 100 | 0.1 (≈ 0.254 µM) | > 100 | 0.31
OC(c1ccc(Cl)cc1)C(O)(Cn1ccnc1)c1ccc(Cl)cc1 (centres undefined) | > 100 | 50 (≈ 138 µM) | > 100 | > 20
O=C(c1cccc(Cl)c1)C(O)(Cn1cncn1)c1cccc(Cl)c1 (centres undefined) | > 100 | 3.13 (≈ 8.64 µM) | > 100 | > 20
O=C1O[C@H](c2cccc(Cl)c2)[C@@](Cn2cncn2)(c2cccc(Cl)c2)O1 | 100 (≈ 256 µM) | 6.3 (≈ 16.1 µM) | > 100 | > 20
Fc1ccc([C@H]2OCO[C@]2(Cn2cncn2)c2ccc(Cl)cc2)cc1 | > 100 | 0.2 (≈ 0.556 µM) | > 100 | 0.63
CC(C)[C@H]1OC(=O)O[C@]1(Cn1cncn1)c1ccc(Cl)cc1 | > 100 | 1.6 (≈ 4.97 µM) | > 100 | 0.31
CC(O)(c1ccc(Cl)cc1Cl)C(O)(Cn1cncn1)c1ccc(Cl)cc1 (centres undefined) | 100 (≈ 242 µM) | 0.1 (≈ 0.242 µM) | 50 (≈ 121 µM) | 1.25
CCCC(O)C(O)(Cn1cncn1)c1ccc(Cl)cc1Cl (centres undefined) | > 100 | 0.1 (≈ 0.303 µM) | 50 (≈ 151 µM) | 0.04
COc1ccc(C(=O)C(O)(Cn2cncn2)c2ccc(OC)cc2)cc1 (centres undefined) | > 100 | 12.5 (≈ 35.4 µM) | > 100 | > 20
OC(c1cccc(Cl)c1)C(O)(Cn1cncn1)c1cccc(Cl)c1 (centres undefined) | > 100 | 3.1 (≈ 8.51 µM) | > 100 | > 20
O=C(c1ccco1)C(O)(Cn1cncn1)c1ccco1 (centres undefined) | > 100 | 100 (≈ 366 µM) | > 100 | > 20
CCCC(=O)C(O)(Cn1cncn1)c1ccccc1Cl (centres undefined) | > 100 | 0.8 (≈ 2.72 µM) | 100 (≈ 340 µM) | 0.04
CC(C)C(O)C(O)(Cn1cncn1)c1ccc(Cl)cc1Cl (centres undefined) | > 100 | 0.1 (≈ 0.303 µM) | 50 (≈ 151 µM) | 0.04

Compound | MIC (Candida albicans [1]) [µg/mL] | MIC (Trichophyton benhamiae) [µg/mL] | MIC (Aspergillus fumigatus) [µg/mL] | minimal effective concentration (Candida albicans [2]) [µg/mL]
COc1ccccc1C(=O)C(O)(Cn1cncn1)c1ccccc1OC (centres undefined) | > 100 | 12.5 (≈ 35.4 µM) | > 100 | > 20
CCCCC(O)(Cn1cncn1)C(=O)c1ccc(Cl)cc1Cl (centres undefined) | 100 (≈ 292 µM) | 0.1 (≈ 0.292 µM) | 50 (≈ 146 µM) | 0.31
CCC(O)(Cn1cncn1)C(=O)c1ccc(Cl)cc1Cl (centres undefined) | > 100 | 1.6 (≈ 5.09 µM) | > 100 | 20
OC(Cn1cncn1)(c1ccc(Cl)cc1Cl)C(O)(c1ccc(F)cc1)c1cccs1 (centres undefined) | > 100 | 0.8 (≈ 1.72 µM) | > 100 | 5
CCCC[C@H]1OC(=O)O[C@]1(Cn1cncn1)c1ccc(Cl)cc1Cl | > 100 | 0.2 (≈ 0.54 µM) | > 100 | 0.63
CCC[C@H]1OC(=O)O[C@]1(Cn1cncn1)c1ccc(Cl)cc1Cl | 100 (≈ 281 µM) | 1.6 (≈ 4.49 µM) | > 100 | 0.16
O=C(c1ccc(F)cc1)C(O)(Cn1cnnc1)c1ccccc1Cl (centres undefined) | > 100 | > 100 | > 100 | > 20
CC(C)[C@H]1OC(=O)O[C@@]1(Cn1cncn1)c1ccc(Cl)cc1 | > 100 | 6.3 (≈ 19.6 µM) | > 100 | 0.63
O=C(c1ccc(F)cc1)C(O)(Cn1cnnc1)c1ccc(Cl)cc1Cl (centres undefined) | > 100 | > 100 | > 100 | > 20
CC(C)[C@H]1OS(=O)O[C@]1(Cn1cncn1)c1ccc(Cl)cc1 (some centres undefined) | > 100 | 0.4 (≈ 1.17 µM) | > 100 | 0.16
O=C(c1cccs1)C(O)(Cn1ccnc1)c1ccc(Cl)cc1 (centres undefined) | > 100 | 0.8 (≈ 2.4 µM) | > 100 | 5
CC(O)(c1ccc(Cl)cc1)C(O)(Cn1ccnc1)c1ccc(Cl)cc1 (centres undefined) | > 100 | 0.8 (≈ 2.12 µM) | > 100 | 1.25
O=C(c1ccc(Cl)cc1)C(O)(Cn1cncn1)c1ccc(Cl)cc1 (centres undefined) | 50 (≈ 138 µM) | 0.39 (≈ 1.08 µM) | > 100 | 20
CCCCC(O)(Cn1cncn1)C(=O)c1ccccc1Cl (centres undefined) | > 100 | 0.4 (≈ 1.3 µM) | 50 (≈ 162 µM) | 0.63
O=C(c1ccccc1)C(O)(Cn1cncn1)c1ccccc1Cl (centres undefined) | > 100 | 1.6 (≈ 4.88 µM) | > 100 | 2.5
Clc1ccc([C@@]2(Cn3cncn3)OCO[C@@H]2c2ccccc2)c(Cl)c1 | > 100 | 0.2 (≈ 0.532 µM) | 12.5 (≈ 33.2 µM) | 0.08
CC(O)(c1ccc(F)cc1)C(O)(Cn1ccnc1)c1ccc(Cl)cc1 (centres undefined) | > 100 | 0.4 (≈ 1.11 µM) | > 100 | 2.5
CC(O)(c1ccc(Cl)cc1)C(O)(Cn1cncn1)c1ccc(F)cc1 (centres undefined) | > 100 | 0.4 (≈ 1.11 µM) | > 100 | 2.5
